Only some compounds are listed: those with a hit (about 2.1% of all), similar ones and a draw of the others.
m5-HT2A agonist – mouse Htr2a agonists via beta-arrestin recruitment, primary screen, cell-based, luminescence. 360,000 tested, 0.66% active. activation, % at 7.6 µM. 5-hydroxytryptamine receptor 2A (Mus musculus), P35363. CHO-K1 mHTR2A beta-arrestin complementation; percent of 30 µM serotonin response;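 active means activation above a run cutoff, the mean activation of all tested compounds plus 3 SD, cut at about 14% in these data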;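 further: 0% = plate median of compound wells and 100% = 30 µM serotonin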
APJ ag – agonists of human apelin receptor APJ, primary screen, CHO-K1 cells, PathHunter beta-arrestin, luminescence; 0% DMSO wells, 100% apelin; P35414; 330,000 tested, 0.11% active; activation, % at 20 µM;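 active means activation more than six SD over the plate average, tested at 20 µM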;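 further: 0% = DMSO alone and 100% = apelin-13 at 10 nM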
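Material: CHO-K1 APJ beta-arrestin complementation cell line; Input: cell density 1000 per well; Incubation: compound stimulation 90 min at 25 °C, detection 60 min; Signal: luminescence from split beta-galactosidase complementation, Galacton Star/Emerald II substrate; Controls: DMSO-only wells as negative, 10 nM Apelin-13 as positive control.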
CXCR6 block – CXCR6 receptor inhibitors, primary screen, cell-based, beta-arrestin, luminescence, CHO-K1 PathHunter, 1536-well | inhibition, % at 20 µM | 360,000 tested, 0.36% active; in the data active means inhibition above about 34%, passing the limit was not always enough;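 further: antagonist mode with CXCL16 agonist at 10 nM final; 0% = 10 nM CXCL16 with DMSO and 100% = unstimulated wells without agonist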
Target sequence (O00574 whole entry, looked up): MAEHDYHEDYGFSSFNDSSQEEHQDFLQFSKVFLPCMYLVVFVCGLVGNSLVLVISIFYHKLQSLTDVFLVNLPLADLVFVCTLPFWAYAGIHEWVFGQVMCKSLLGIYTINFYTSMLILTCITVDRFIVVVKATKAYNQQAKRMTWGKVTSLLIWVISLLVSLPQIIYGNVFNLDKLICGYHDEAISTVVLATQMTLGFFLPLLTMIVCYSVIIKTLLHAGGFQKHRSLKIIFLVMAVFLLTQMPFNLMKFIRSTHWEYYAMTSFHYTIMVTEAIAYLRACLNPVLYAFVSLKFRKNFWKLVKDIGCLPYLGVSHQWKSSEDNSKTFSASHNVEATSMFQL
CCR6 antagonist – CCR6 receptor antagonists, primary screen, cell-based, CHO-K1, luminescence, beta-arrestin, uHTS | C-C chemokine receptor type 6 (Homo sapiens), P51684 | CHO-K1 CCR6 PathHunter beta-arrestin, CCL20-stimulated | inhibition, % at 20 µM | 340,000 tested, 0.49% active;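 active means compounds whose inhibition of the agonist-driven luminescence signal at 20 µM reaches about 50%, limit read from the data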;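 further: cells stimulated with CCL20 at 14 nM final; plate controls were DMSO with CCL20 for no effect and DMSO without agonist for full effect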
EBI2 antag – EBI2 receptor antagonists, beta-arrestin recruitment, primary screen, cell-based, luminescence, 7a,25-OHC stimulation, uHTS; G-protein coupled receptor 183 (Homo sapiens), P32249; 7a,25-OHC stimulated; inhibition, % at 5 µM; 360,000 tested, 0.81% active; AID 651636, 2012; in the data active means inhibition above about 38%;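 further: enzyme fragment complementation signal reports receptor beta-arrestin coupling in cells; 0% = agonist plus DMSO wells and 100% = wells without agonist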
APJ antag – antagonists of human apelin receptor APJ, primary screen, CHO-K1 cells, beta-arrestin complementation, luminescence; P35414; 330,000 tested, 0.32% active; inhibition, % at 20 µM; AID 2521, 2010;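 active means inhibition above about 40% at 20 µM, limit read from the data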;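 further: cells challenged with 10 nM apelin-13 agonist together with compound; plate controls were apelin-13 plus DMSO wells for no effect and DMSO wells lacking apelin-13 for full effect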
EBI2 antag conf – EBI2 antagonist hit retest, beta-arrestin, confirmation, cell-based, single concentration, luminescence, 7a,25-OHC stimulation; inhibition, % at 5 µM; 7a,25-OHC antagonism; shares compounds with EBI2 antag; 2,400 tested, 29% active;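 active means inhibition of at least 50%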
EBI2 agonist – EBI2 agonist activity of antagonist hits, confirmation, counter-screen for EBI2 antagonist project, cell-based, single concentration, agonist mode, luminescence; AID 652000, 2013; activation, % at 5 µM; shares compounds with EBI2 antag; EBI2-expressing cells, 60 min; 0% vehicle, 100% 7α,25-dihydroxycholesterol control; 2,400 tested, under 10 active;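 active means activation of at least 50%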
bGal counter – E. coli beta-galactosidase enzyme inhibition, confirmation, counter-screen for EBI2 antagonist project, biochemical, luminescence, single concentration | shares compounds with EBI2 antag | purified beta-galactosidase, luminescent Galacton Star, 15 min | inhibition, % at 5 µM | 2,400 tested, 1% active;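 active means replicate-average signal at least 3 plate SD below neutral wells, shown as high inhibition, flagging enzyme-inhibiting false positives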;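 further: 0% = DMSO wells with enzyme and 100% = wells lacking enzyme; higher means stronger loss of beta-gal luminescence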
Numbers without * were called inactive; · = no result shown.

SMILES | m5-HT2A agonist | APJ ag | CXCR6 block | CCR6 antagonist | EBI2 antag | APJ antag | EBI2 antag conf | EBI2 agonist | bGal counter
COc1ccccc1CNC(=O)COC(=O)Cc1c(Cl)cccc1Cl | -5 | -3 | 4 | 9 | 8 | 12 | · | · | ·
CC(=O)Nc1cc(-c2ccc(CO)cc2)cn2c(-c3cccc(C(F)(F)F)c3)cnc12 | -5 | · | 5 | · | 46* | · | 24 | -1 | -9
O=[N+]([O-])c1ccc(Nc2ccc(N3CCOCC3)cc2)c([N+](=O)[O-])c1 | 0 | 0 | -7 | 14 | -17 | 4 | · | · | ·
COCCNC(=O)CN1C(=O)NC2(CCCCCC2)C1=O | -4 | -4 | -7 | 5 | -10 | -10 | · | · | ·
Cc1ccc(C)c(N2CCN(C(=O)c3cc4sccc4n3C)CC2)c1 | -11 | -4 | 3 | 2 | 74* | 5 | 34 | -1 | -9
Cc1ccc(C)c(NC(=O)NNC(=O)CCc2ccccc2)c1 | 10 | 0 | -10 | 7 | 3 | 4 | · | · | ·
COc1cc(C(=O)NCCc2c[nH]c3ccccc23)ccc1OCc1c(C)noc1C | -3 | 5 | -5 | 8 | 61* | -13 | 49 | 0 | -19
CCOC(=O)c1cc(-c2ccc(F)cc2)nc2c1c(=O)[nH]c(=O)n2Cc1ccccc1 | -1 | 0 | -4 | -6 | 2 | 9 | · | · | ·
O=C(CSc1nc2nc3c(cc2c(=O)n1-c1ccccc1)CCCC3)Nc1ccccc1 | -2 | -1 | 0 | 11 | 17 | 10 | · | · | ·
Cc1[nH]c2ccc(C(=O)N3CCN(c4ccccc4Cl)CC3)cc2c1C | 2 | 0 | 1 | -3 | 78* | 21 | 56* | 1 | 3
O=C(c1ccc(F)cc1)N1CCN(c2ccc([N+](=O)[O-])cc2-n2cccc2)CC1 | -2 | -2 | 11 | 23 | 55* | 7 | 26 | 0 | 5
CCOc1ccc(-c2nc(N)ncc2-c2ccc(OC)cc2)c(O)c1 | -1 | 1 | -1 | 10 | 69* | -11 | 35 | 0 | -11
CCN1CCN(c2ccc(NC(=O)c3cccc4ncccc34)cc2)CC1 | 0 | -5 | -2 | -13 | 5 | 19 | · | · | ·
Cc1ccc2c(c1)-c1c(cnn1CC(=O)N(Cc1ccco1)C1CCCCC1)CO2 | -2 | 1 | 1 | 18 | 47* | 12 | 29 | 1 | 2
CCCCCCCCn1c(N2CCN(c3cccc(Cl)c3)CC2)nc2c1c(=O)[nH]c(=O)n2C | -1 | -4 | 5 | 18 | 26 | 19 | · | · | ·
CCCN1CCC(=O)N([C@H](CO)Cc2ccccc2)CC1 | 1 | 1 | 7 | -1 | -10 | 7 | · | · | ·
C=CCN1CCN(C(=O)c2ccc(-c3ccccc3)cc2)CC1 | 2 | -2 | -5 | 5 | 77* | -11 | 45 | 0 | 3
CCOc1ccc(NCc2nnc(SCC(=O)Nc3nc(-c4ccccc4)cs3)n2-c2ccccc2)cc1 | -4 | -4 | -8 | 3 | 46* | -4 | 23 | -1 | -19
COCc1ccc(-c2c(-c3cccc(OC)c3)sc3ccc(OC)cc23)cc1 | 2 | -5 | 10 | 21 | 3 | 13 | · | · | ·

Source: PubChem
